{"data": "Published values of several laboratories", "cell line": "SK-BR-3", "effect on": "cell growth or viability", "note": "Protocols differ between the studies behind these lines."}
{"Structure (SMILES)": "COC1=C2C[C@@H](C)C[C@H](OC)[C@H](O)[C@@H](C)/C=C(\\C)[C@H](OC(N)=O)[C@@H](OC)/C=C\\C=C(/C)C(=O)NC(=CC1=O)C2=O", "assay": "SRB", "conditions": "72 h", "quantity": "IC50", "result": "50 nM"}
{"Structure (SMILES)": "CN1CCN(c2ccc(Nc3ncc4cc(C#N)c(=O)n(C5CCCC5)c4n3)cc2)CC1", "assay": "resazurin", "conditions": "96 h", "quantity": "GI50", "result": "600 nM"}
{"Structure (SMILES)": "COc1cc(Nc2nccc(-c3cnn4nc(OC)ccc34)n2)cc(C(F)(F)F)c1", "assay": "ATP luminescence", "quantity": "IC50", "result": "340 nM"}
{"Structure (SMILES)": "COc1cccc2c1C(=O)c1c(O)c3c(c(O)c1C2=O)C[C@@](O)(C(=O)CO)C[C@@H]3O[C@H]1C[C@H](N)[C@H](O)[C@H](C)O1", "assay": "MTT", "conditions": "72 h", "quantity": "IC50", "result": "1650 nM"}
{"Structure (SMILES)": "CC(=O)O[C@H]1C(=O)[C@@]2(C)[C@H]([C@H](OC(=O)c3ccccc3)[C@]3(O)C[C@H](OC(=O)[C@H](O)[C@@H](NC(=O)c4ccccc4)c4ccccc4)C(C)=C1C3(C)C)[C@]1(OC(C)=O)CO[C@@H]1C[C@@H]2O", "assay": "MTT", "conditions": "72 h", "quantity": "IC50", "result": "5 nM"}
{"Structure (SMILES)": "COc1cc(OC)c(/C=C/S(=O)(=O)Nc2ccc(OC)c(N)c2)c(OC)c1", "assay": "trypan blue", "conditions": "96 h", "quantity": "IC50", "result": "4 nM"}
{"Structure (SMILES)": "Cc1cc(C)n(-c2nc(NN=Cc3c[nH]c4ccccc34)nc(Nc3ccc(Br)cc3)n2)n1", "assay": "SRB", "conditions": "72 h", "quantity": "IC50", "result": "6000 nM"}
{"Structure (SMILES)": "CC(C)C[C@H](NC(=O)[C@H](Cc1ccccc1)NC(=O)c1cnccn1)B(O)O", "assay": "ATP luminescence", "quantity": "IC50", "result": "8.8 nM"}
{"Structure (SMILES)": "NNc1nc(Nc2ccccc2)nc(Nc2ccc(Br)cc2)n1", "assay": "SRB", "conditions": "72 h", "quantity": "IC50", "result": "> 30000 nM"}
{"Structure (SMILES)": "CC(=O)c1c(C)c2cnc(Nc3ccc(N4CCNCC4)cn3)nc2n(C2CCCC2)c1=O", "assay": "resazurin", "quantity": "GI50", "result": "5000 nM"}
